Assay results as given in ChEMBL document CHEMBL4316631, “Anti-inflammatory Potential of Saponins from Aster tataricus via NF-κB/MAPK Activation” (J Nat Prod, 2019).

Tests used:
[1] = tested on: RAW264.7; assay: Anti-inflammatory activity in mouse RAW264.7 cells assessed as inhibition of LPS-induced nitric oxide production preincubated for 30 mins followed by LPS-stimulation and measured after 24 hrs by Griess assay; format: functional, cell-based
Outline: (§1)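 RAW 264.7 macrophages stimulated with LPS; NO release quantified. Single-point screen at 50 μM; IC50 derived by nonlinear regression of sigmoidal dose–response curve, reported with 95% confidence intervals. Dexamethasone as positive control.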

[2] = tested on: RAW264.7; assay: Cytotoxicity against mouse RAW264.7 cells assessed as reduction in cell viability at >50 uM measured after 24 hrs by MTT assay; format: cell-based; details: raw264.7, 24 h
[3] = tested on: RAW264.7; assay: Anti-inflammatory activity in mouse RAW264.7 cells assessed as inhibition of LPS-induced nitric oxide production at 50 uM preincubated for 30 mins followed by LPS-stimulation and measured after 24 hrs by Griess assay relative to control; format: functional; outline: as §1

Row | IC50 [1] [nM] | Structure (SMILES) | Activity [2] | inhibition at 50 µM [3] [%]
1 | > 50000 | CC1(C)CC[C@]2(C(=O)O)[C@H](O)C[C@]3(C)C(=CC[C@@H]4[C@@]5(C)C[C@H](O)[C@H](O[C@@H]6O[C@H](CO[C@@H]7OC[C@H](O)[C@H](O)[C@H]7O)[C@@H](O)[C@H](O)[C@H]6O)C(C)(C)[C@@H]5CC[C@]43C)[C@@H]2C1 | Non-Toxic | –
2 | > 50000 | CC1(C)CC[C@]2(C(=O)O[C@@H]3OC[C@@H](O)[C@H](O)[C@H]3O)[C@H](O)C[C@]3(C)C(=CC[C@@H]4[C@@]5(C)C[C@H](O)[C@H](O[C@@H]6O[C@H](CO[C@@H]7OC[C@H](O)[C@H](O)[C@H]7O)[C@@H](O)[C@H](O)[C@H]6O)C(C)(C)[C@@H]5CC[C@]43C)[C@@H]2C1 | Non-Toxic | –
3 | 2100 | C[C@@H]1O[C@@H](O[C@H]2[C@H](OC(=O)[C@]34CCC(C)(C)C[C@H]3C3=CC[C@@H]5[C@@]6(C)CC[C@H](O[C@@H]7O[C@H](CO[C@@H]8OC[C@H](O)[C@H](O)[C@H]8O)[C@@H](O)[C@H](O)[C@H]7O)C(C)(C)[C@@H]6CC[C@@]5(C)[C@]3(C)C[C@H]4O)OC[C@@H](O)[C@@H]2O)[C@H](O)[C@H](O)[C@H]1O[C@@H]1OC[C@H](O)[C@H](O[C@@H]2OC[C@@H](O)[C@H](O)[C@H]2O)[C@H]1O | – | > 50
4 | 42100 | C[C@@H]1O[C@@H](O[C@@H]2[C@@H](O[C@@H]3O[C@@H](C)[C@H](O[C@@H]4OC[C@@H](O)[C@H](O)[C@H]4O)[C@@H](O[C@@H]4OC[C@](O)(CO)[C@H]4O)[C@H]3O)[C@H](OC(=O)[C@]34CCC(C)(C)C[C@H]3C3=CC[C@@H]5[C@@]6(C)C[C@H](O)[C@H](O[C@@H]7O[C@H](CO[C@@H]8OC[C@H](O)[C@H](O)[C@H]8O)[C@@H](O)[C@H](O)[C@H]7O)C(C)(C)[C@@H]6CC[C@@]5(C)[C@]3(C)CC4)OC[C@H]2O)[C@H](O)[C@H](O)[C@H]1O | – | > 50
5 | 2700 | C[C@@H]1O[C@@H](O[C@@H]2[C@@H](O)[C@H](O[C@@H]3[C@@H](O[C@@H]4OC[C@](O)(CO)[C@H]4O)[C@@H](O)[C@H](O[C@H]4[C@H](OC(=O)[C@]56CCC(C)(C)C[C@H]5C5=CC[C@@H]7[C@@]8(C)C[C@H](O)[C@H](O[C@@H]9O[C@H](CO[C@@H]%10OC[C@H](O)[C@H](O)[C@H]%10O)[C@@H](O)[C@H](O)[C@H]9O)C(C)(C)[C@@H]8CC[C@@]7(C)[C@]5(C)C[C@H]6O)OC[C@@H](O)[C@@H]4O)O[C@H]3C)OC[C@@H]2O)[C@H](O)[C@H](O)[C@H]1O | – | > 50
6 | > 50000 | C[C@@H]1O[C@@H](O[C@H]2[C@H](OC(=O)[C@]34CCC(C)(C)C[C@H]3C3=CC[C@@H]5[C@@]6(C)C[C@H](O)[C@H](O[C@@H]7O[C@H](CO[C@@H]8OC[C@H](O)[C@H](O)[C@H]8O)[C@@H](O)[C@H](O)[C@H]7O)C(C)(C)[C@@H]6CC[C@@]5(C)[C@]3(C)CC4)OC[C@@H](O)[C@@H]2O)[C@H](O)[C@H](O[C@@H]2OC[C@](O)(CO)[C@H]2O)[C@H]1O[C@@H]1OC[C@@H](O)[C@H](O)[C@H]1O | Non-Toxic | –
7 | 10 | C[C@@H]1C[C@H]2[C@@H]3CCC4=CC(=O)C=C[C@]4(C)[C@@]3(F)[C@@H](O)C[C@]2(C)[C@@]1(O)C(=O)CO [DEXAMETHASONE] | – | –
